Screens deposited in PubChem BioAssay by Johns Hopkins Ion Channel Center.
TRPC6 inh: inhibitors of mouse TRPC6 channel. B-score at 10 µM. 1.1% of 310,000 active. HEK293-TRPC6, membrane potential dye, ACh-evoked depolarization; active compounds read low;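 active = B-score under library mean minus 3 SD, initial fluorescence not abnormally high, positive integrated signal ratio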;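 note: B-score derived from integrated fluorescence ratio over the kinetic read; more negative B-score means stronger inhibition of depolarization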
TRPC4 agonist: opens the mouse TRPC4 cation channel. Q9QUQ5. HEK293 TRPC4beta/mu-opioid, Fluo4 calcium fluorescence; active compounds read high. B-score at 10 µM. 0.49% of 310,000 active. AID 2237;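 active = B-score above 5 SD of library B-scores, and initial fluorescence ratio not above library mean plus 5 SD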;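 note: positive B-score marks a calcium rise read as TRPC4 activation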
Target sequence (Q9QUQ5 whole entry, looked up): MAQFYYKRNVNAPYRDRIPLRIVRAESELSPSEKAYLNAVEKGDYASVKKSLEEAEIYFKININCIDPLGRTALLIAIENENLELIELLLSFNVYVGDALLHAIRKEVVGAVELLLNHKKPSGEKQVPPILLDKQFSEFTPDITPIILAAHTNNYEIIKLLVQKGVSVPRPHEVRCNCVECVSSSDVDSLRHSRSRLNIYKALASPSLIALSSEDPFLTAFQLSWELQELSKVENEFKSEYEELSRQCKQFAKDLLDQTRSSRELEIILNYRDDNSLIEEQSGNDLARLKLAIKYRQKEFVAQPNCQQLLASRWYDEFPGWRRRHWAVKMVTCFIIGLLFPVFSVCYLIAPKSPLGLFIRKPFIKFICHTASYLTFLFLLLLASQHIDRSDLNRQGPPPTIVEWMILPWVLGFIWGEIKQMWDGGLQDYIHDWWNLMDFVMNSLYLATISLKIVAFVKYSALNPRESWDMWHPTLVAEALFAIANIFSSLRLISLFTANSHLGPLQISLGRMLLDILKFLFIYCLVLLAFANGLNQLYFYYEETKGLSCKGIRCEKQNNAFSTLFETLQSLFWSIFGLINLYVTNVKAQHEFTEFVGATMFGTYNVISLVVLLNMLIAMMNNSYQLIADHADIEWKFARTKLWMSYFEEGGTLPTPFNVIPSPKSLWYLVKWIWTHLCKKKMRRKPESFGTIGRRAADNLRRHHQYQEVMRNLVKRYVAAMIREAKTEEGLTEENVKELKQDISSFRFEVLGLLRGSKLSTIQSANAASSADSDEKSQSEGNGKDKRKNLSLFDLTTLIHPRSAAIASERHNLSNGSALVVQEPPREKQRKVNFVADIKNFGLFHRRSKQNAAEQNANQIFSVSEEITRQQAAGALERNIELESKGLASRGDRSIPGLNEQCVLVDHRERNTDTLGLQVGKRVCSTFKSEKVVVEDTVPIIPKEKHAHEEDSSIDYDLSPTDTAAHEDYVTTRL
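Assay system: HEK293 stable line with TRPC4beta plus mu-opioid receptor; schedule: 45 min room-temperature Fluo4 loading, 110 s read; technique: kinetic Fluo4 calcium fluorescence; evaluation: integrated baseline-normalised fluorescence ratio, converted to per-well B score; controls: buffer (low) and maximal DAMGO (high)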
TRPC4 block: blocks the mouse TRPC4 cation channel; Q9QUQ5; HEK293 TRPC4beta/mu-opioid, DAMGO-evoked Fluo4 calcium flux; active compounds read low; B-score at 10 µM; 0.39% of 300,000 active; AID 2247;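 active = B-score over 3 SD under the library average, no early fluorescence shift, positive overall ratio signal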
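Assay system: TRPC4beta/mu-opioid receptor HEK293 cell line; compound dosing: single concentration per test compound; detection: Fluo4 Ca2+ flux fluorescence; evaluation: per-well B score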
TRPC4 PAM: allosteric potentiators of mouse TRPC4 channel. HEK293 TRPC4beta/mu-opioid, DAMGO EC20, Fluo-4 Ca2+ flux; active compounds read high. B-score at 10 µM. 0.42% of 310,000 active;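 active = B-score of calcium response area above 5 SD of library B-scores, with initial fluorescence ratio within 5 SD of library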;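 note: B-score of integrated fluorescence ratio over time as area under calcium response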
TRPC6 act: activators of mouse TRPC6 channel; Q61143; HEK293-TRPC6 membrane potential dye fluorescence; active compounds read high; B-score at 10 µM; 0.13% of 310,000 active; AID 2550;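 active = B-score of the integrated fluorescence ratio above library mean plus 3 SD, and starting fluorescence ratio within library mean plus 5 SD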;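 note: higher score means more depolarization so channel activation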
Numbers without * were called inactive; i = inactive; / = no result shown. Compounds with a hit are over-represented: about 2.3% of the library has one in this group of screens.

SMILES	TRPC6 inh	TRPC4 agonist	TRPC4 block	TRPC4 PAM	TRPC6 act
COc1cccc(OCc2cc(C(=O)N3CCC(c4ccncc4)CC3)no2)c1	i	i	i	i	i
NC(=O)c1ccc(/C=N/O)[n+](Cc2ccccc2)c1	i	i	i	i	i
Cc1ccc(NC(=O)CCCCCN2C(=O)[C@@H]3Cc4ccccc4CN3C2=O)cc1	i	i	i	i	i
CNCCOc1ccccc1-c1ccccc1	i	i	i	i	i
CCOC(=O)C(C)Sc1nc2c(c(=O)[nH]c(=O)n2C)n1Cc1ccc(Cl)cc1 (stereo not given)	i	i	-6*	i	i
COc1ccc(S(=O)(=O)Nc2cc3c4c(c2)C(C)C(=O)N4CCC3)cc1OC (stereo not given)	i	i	i	i	i
CC#CC[N+](C)(C)CCCCCCCCCCCC	i	i	-8*	i	i
COc1ccc(-c2[nH]ncc2-c2ccc(Cl)cc2)c(O)c1	i	i	i	i	i
CN1C(=O)/C(=C/c2ccc(-c3ccccc3[N+](=O)[O-])o2)SC1=Nc1ccc(Cl)c(C(=O)O)c1	i	i	i	i	i
Cc1nn(-c2ccccc2)c2nc(-c3ccccc3)cc(C(=O)N3CCOCC3)c12	i	i	i	14*	i
COc1ccccc1N1CCN(C(c2cccs2)C(C)NC(=O)c2ccco2)CC1 (stereo not given)	i	103*	i	i	i
Cc1sc2ncnc(NC3CCN(Cc4ccccc4)CC3)c2c1C	i	193*	i	i	i
CCCCN1C(=O)C(=Nc2cccc3cnccc23)c2ccccc21	i	i	i	20*	i
CCOc1ccc(/C=C/C2=Cc3c(sc(NC(=O)CSc4n[nH]c(N)n4)c3C#N)C(C)(C)C2)cc1	i	i	i	17*	i
Cc1cc([N+](=O)[O-])nn1CC(=O)NCc1ccc(Cl)cc1	i	i	i	i	i
Cc1ccccc1CN1CCCC(C(=O)Nc2ccccc2Oc2cccnc2)C1 (stereo not given)	i	i	-7*	i	i
Cc1noc(/C=C/c2ccco2)c1S(=O)(=O)N1CCC(C(=O)N2c3ccccc3CC2C)CC1 (stereo not given)	i	i	i	i	i
COCc1c(C(=O)NC(C)c2ccc(S(N)(=O)=O)cc2)oc2ccccc12 (stereo not given)	i	i	i	i	i
CCn1c2ccc(F)cc2c2nnc(NN)nc21	i	i	i	18*	i
Cc1cccc(OCc2n[nH]c(=S)n2Cc2ccccc2)c1	i	i	i	i	i
O=C(COC(=O)Cn1cnc2ccccc2c1=O)Nc1ccc(Cl)cc1	i	i	i	i	i
O=C(Nc1ccccc1N1CCN(C(=O)c2ccc(Cl)cc2)CC1)c1cccc([N+](=O)[O-])c1	i	i	-6*	i	i
O=c1cc(-c2ccccc2)oc2ccc(O)cc12	i	i	i	i	i
O=S(=O)(NCC1(N2CCOCC2)CCCCC1)c1ccc(Cl)cc1C(F)(F)F	i	47*	i	i	i
O=C(COc1ccc2c3c(c(=O)oc2c1)CCCC3)N1CCN(c2ccccc2)CC1	i	i	i	i	i
SMILES	TRPC6 inh	TRPC4 agonist	TRPC4 block	TRPC4 PAM	TRPC6 act
CN(CCNC(=O)C1CCN(c2ncnc3c2nc2n3CCCCC2)CC1)Cc1ccccc1	i	i	i	i	i
O=C(O)c1cnc(-c2ccccc2)nc1Sc1ccc(Cl)cc1Cl	i	i	-6*	i	i
CNc1nc(SCc2ccccc2Cl)nc2c1CCCC2	i	i	-6*	i	i
OC1CCN(Cc2cccc3ccccc23)CC1	i	i	i	i	i
Cc1nnc2n(Cc3ccccc3)c(=O)c3c4c(sc3n12)COC(C(C)C)C4 (stereo not given)	i	i	i	11*	i
C/C(CCc1oc2ccc(Cl)cc2c1-c1ccc(C)o1)=N\O	i	i	i	i	i
CC1CCN(CCNC(=O)C2CCCN(S(=O)(=O)c3cccc4nsnc34)C2)CC1 (stereo not given)	i	i	i	12*	i
Cc1ccc(S(=O)(=O)c2c(C)cc(C)[nH]c2=O)c(C)c1	i	i	i	i	i
